Measurements as given in ChEMBL document CHEMBL1147383, “Use of alkenylresorcinols from Ononis speciosa as synthetic precursors of compounds with potential biological activity” (J Nat Prod, 1993).
Activity calls are given as the source filed them. No cut-off for these calls is given here.

What was measured:
Priestia megaterium [1] = assay: Antibacterial activity against Bacillus megaterium at 200 ug/disk after 18 hrs by disk diffusion assay; type: functional
Summary of the method: (§1)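 Disk diffusion. Gram-positive strains were grown in brain-heart agar and incubated at 28°. BHA plates were seeded with 0.1 ml of 8-h cultures. 6-mm paper disks were loaded with 100 or 200 µg of compound. Plates were held at 4° for 1 h for diffusion, then incubated. Growth-inhibition halo diameter (mm) was read at 18 h.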

Priestia megaterium [2] = assay: Antibacterial activity against Bacillus megaterium at 100 ug/disk after 18 hrs by disk diffusion assay; type: functional; summary of the method: as §1
Bacillus subtilis [3] = assay: Antibacterial activity against Bacillus subtilis CECT 397 at 200 ug/disk after 18 hrs by disk diffusion assay; type: functional; summary of the method: as §1
Bacillus subtilis [4] = assay: Antibacterial activity against Bacillus subtilis CECT 397 at 100 ug/disk after 18 hrs by disk diffusion assay; type: functional; summary of the method: as §1
Niallia circulans [5] = assay: Antibacterial activity against Bacillus circulans at 200 ug/disk after 18 hrs by disk diffusion assay; type: functional; details: read-out: Diameter of inhibition zone; summary of the method: as §1
Niallia circulans [6] = assay: Antibacterial activity against Bacillus circulans at 100 ug/disk after 18 hrs by disk diffusion assay; type: functional; details: for zone of inhibition at 100 µg/disc: read-out: Diameter of inhibition zone; summary of the method: as §1
Bacillus licheniformis [7] = assay: Antibacterial activity against Bacillus licheniformis CECT20 at 200 ug/disk after 18 hrs by disk diffusion assay; type: functional; details: read-out: Diameter of inhibition zone; summary of the method: as §1
Bacillus licheniformis [8] = assay: Antibacterial activity against Bacillus licheniformis CECT20 at 100 ug/disk after 18 hrs by disk diffusion assay; type: functional; details: read-out: Diameter of inhibition zone; summary of the method: as §1
Enterococcus faecalis [9] = assay: Antibacterial activity against Enterococcus faecalis S-86 at 200 ug/disk after 18 hrs by disk diffusion assay; type: functional; details: read-out: Diameter of inhibition zone; summary of the method: as §1
Enterococcus faecalis [10] = assay: Antibacterial activity against Enterococcus faecalis S-86 at 100 ug/disk after 18 hrs by disk diffusion assay; type: functional; details: read-out: Diameter of inhibition zone; summary of the method: as §1
Micrococcus luteus = assay: Antibacterial activity against Micrococcus lysodeikticus at 200 ug/disk after 18 hrs by disk diffusion assay; type: functional; details: read-out: Diameter of inhibition zone; summary of the method: as §1
Staphylococcus aureus = assay: Antibacterial activity against Staphylococcus aureus ATCC 8 at 200 ug/disk after 18 hrs by disk diffusion assay; type: functional; details: for zone of inhibition at 200 µg/disc: ATCC 8, 18 h, read-out: Diameter of inhibition zone; summary of the method: as §1
Alcaligenes faecalis = assay: Antibacterial activity against Alcaligenes faecalis after 18 hrs by disk diffusion assay; type: functional, organism-based
Summary of the method: (§2)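 Gram-negative strains were grown in brain-heart agar and incubated at 37°. BHA plates were inoculated with 0.1 ml of 8-h cultures. 6-mm paper disks carried 100 or 200 µg of compound. Plates stood 1 h at 4° to allow diffusion before incubation. The inhibition halo diameter (mm) was measured after 18 h.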

Escherichia coli = assay: Antibacterial activity against Escherichia coli U9 after 18 hrs by disk diffusion assay; type: functional, organism-based; summary of the method: as §2
[11] = system: Pseudomonas reptilivorous; assay: Antibacterial activity against Pseudomonas reptilovora after 18 hrs by disk diffusion assay; type: functional, organism-based; summary of the method: as §2
Pseudomonas fluorescens = assay: Antibacterial activity against Pseudomonas fluorescens N5 after 18 hrs by disk diffusion assay; type: functional, organism-based; summary of the method: as §2
Proteus = assay: Antibacterial activity against Proteus after 18 hrs by disk diffusion assay; type: functional, organism-based; summary of the method: as §2
Salmonella = assay: Antibacterial activity against Salmonella after 18 hrs by disk diffusion assay; type: functional, organism-based; summary of the method: as §2
Saccharomyces cerevisiae [12] = assay: Antifungal activity against Saccharomyces cerevisiae S1 after 18 hrs by disk diffusion assay; type: functional, organism-based
Summary of the method: (§3)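 Yeast strains were grown in YEPG at 28°. Plates were seeded with 0.1 ml of 8-h-old cultures. 6-mm paper disks were impregnated with 100 or 200 µg. Diffusion ran 1 h at 4°, followed by incubation. Zone of growth inhibition (diameter, mm) was recorded 18 h after incubation.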

Saccharomyces cerevisiae [13] = assay: Antifungal activity against Saccharomyces cerevisiae K-2 after 18 hrs by disk diffusion assay; type: functional, organism-based; summary of the method: as §3
Saccharomyces cerevisiae [14] = assay: Antifungal activity against Saccharomyces cerevisiae X-3 after 18 hrs by disk diffusion assay; type: functional, organism-based; summary of the method: as §3
Aspergillus niger = assay: Antifungal activity against Aspergillus niger ATCC 9142 after 18 hrs by disk diffusion assay; type: functional, organism-based
Summary of the method: (§4)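 Filamentous fungi were grown on Sabouraud agar with chloramphenicol at 28°. Plates were inoculated with 0.1 ml of 8-h cultures. 6-mm disks bearing 100 or 200 µg were applied. Plates were kept at 4° for 1 h, then incubated. Inhibition halo diameter (mm) was read at 18 h.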

Botrytis cinerea [15] = assay: Antifungal activity against Botrytis cinerea CECT 2100 after 18 hrs by disk diffusion assay; type: functional, organism-based
Summary of the method: (§5)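 Botrytis strains were grown on potato agar at 28°. Plates were inoculated with 0.1 ml of 8-h cultures. 6-mm paper disks were impregnated with 100 or 200 µg. Plates were held 1 h at 4° for diffusion, then incubated. Growth-inhibition halo diameter (mm) was read 18 h after incubation.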

Botrytis cinerea [16] = assay: Antifungal activity against Botrytis cinerea CECT 2850 after 18 hrs by disk diffusion assay; type: functional, organism-based; summary of the method: as §5
Fusarium fujikuroi = assay: Antifungal activity against Gibberella fujikuroi IMI 58289 after 18 hrs by disk diffusion assay; type: functional, organism-based; summary of the method: as §4
[17] = read-out: Diameter of inhibition zone

Row | Structure (SMILES) | zone of inhibition at 200 µg/disc (Niallia circulans [5]) [mm] | zone of inhibition at 100 µg/disc (Niallia circulans [6]) [mm] | zone of inhibition at 200 µg/disc (Bacillus licheniformis [7]) [mm] | zone of inhibition at 100 µg/disc (Bacillus licheniformis [8]) [mm] | zone of inhibition at 200 µg/disc (Enterococcus faecalis [9]) [mm] | zone of inhibition at 100 µg/disc (Enterococcus faecalis [10]) [mm] | zone of inhibition at 200 µg/disc (Micrococcus luteus) [mm] | Activity (Alcaligenes faecalis) | Activity (Escherichia coli) | Activity [11] | Activity (Pseudomonas fluorescens) | Activity (Proteus) | Activity (Salmonella) | Activity (Saccharomyces cerevisiae [12]) | Activity (Saccharomyces cerevisiae [13]) | Activity (Saccharomyces cerevisiae [14]) | Activity (Aspergillus niger) | Activity (Botrytis cinerea [15]) | Activity (Botrytis cinerea [16]) | Activity (Fusarium fujikuroi) | other results
1 | CCCCC[C@H](/C=C\CCCCCCCc1cc(O)cc(O)c1C(=O)O)OC(C)=O | 9 | 8 | 22 | 18 | 15 | 13 | 13 | inactive | inactive | inactive | inactive | inactive | inactive | inactive | inactive | inactive | inactive | inactive | inactive | inactive | zone of inhibition at 200 µg/disc (Priestia megaterium [1]; [17]): 7 mm; zone of inhibition at 100 µg/disc (Priestia megaterium [2]; [17]): 7 mm; zone of inhibition at 200 µg/disc (Bacillus subtilis [3]; [17]): 8 mm; zone of inhibition at 100 µg/disc (Bacillus subtilis [4]; [17]): 7 mm; zone of inhibition at 200 µg/disc (Staphylococcus aureus): 7 mm
2 | CCCCCC/C=C\CCCCCCCc1cc(O)cc(O)c1C(=O)O | 7 |  | 15 | 15 | 30 | 16 | 7 | inactive | inactive | inactive | inactive | inactive | inactive | inactive | inactive | inactive | inactive | inactive | inactive | inactive | Activity (Priestia megaterium [1]): inactive; Activity (Priestia megaterium [2]): inactive; Activity (Bacillus subtilis [3]): inactive; Activity (Bacillus subtilis [4]): inactive; Activity (Niallia circulans [6]): inactive; zone of inhibition at 200 µg/disc (Staphylococcus aureus): 7 mm
3 | CCCCC[C@H](/C=C\CCCCCCCc1cc(O)cc(O)c1)OC(C)=O | 7 | 7 | 9 | 7 | 6 | 7 | 7 | inactive | inactive | inactive | inactive | inactive | inactive | inactive | inactive | inactive | inactive | inactive | inactive | inactive | Activity (Priestia megaterium [1]): inactive; Activity (Priestia megaterium [2]): inactive; Activity (Bacillus subtilis [3]): inactive; Activity (Bacillus subtilis [4]): inactive; Activity (Staphylococcus aureus): inactive
